{
  "source": "ChEMBL document CHEMBL5154790",
  "about": "(J Med Chem, 2022)",
  "key": {"[1]": {"assay": "Cytotoxicity against human SH-SY5Y cells assessed as reduction in cell viability incubated for 24 hrs by propidium iodide staining based fluorescence analysis", "assay_type": "toxicity", "conditions": "read-out: LD50"}, "Mus musculus [2]": {"tested_on": "Mus musculus", "assay": "Antialzheimer activity against SAMP8 mouse assessed as decrease in hippocampal sAPPbeta levels at 2 mg/kg, po measured after 4 weeks by Western blot analysis", "assay_type": "functional, organism-based", "how_it_was_run": "(§1)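 SAMP8 mice received oral dosing daily for 4 weeks at 2 mg kg⁻¹ day⁻¹, with vehicle-treated SAMP8 mice as controls. Hippocampal protein levels were expressed relative to the SAMP8 control group, set to 100%; for tau this is the p-Tau (Ser396 and Ser404) ratio. Values are mean ± SEM, tested against control.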"}, "Mus musculus [3]": {"tested_on": "Mus musculus", "assay": "Antineuroinflammatory activity in SAMP8 mouse assessed as decrease in NFkappaB protein expression hippocampus tissue at 2 mg/kg, po measured after 4 weeks by Western blot analysis", "assay_type": "functional, organism-based", "how_it_was_run": "as §1"}, "Mus musculus [4]": {"tested_on": "Mus musculus", "assay": "Antineuroinflammatory activity in SAMP8 mouse assessed as decrease in IL-1beta gene expression hippocampus tissue at 2 mg/kg, po measured after 4 weeks by RT-PCR analysis", "assay_type": "functional, organism-based", "how_it_was_run": "(§2)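 Hippocampal gene expression was measured by real-time PCR in SAMP8 mice after daily oral treatment for 4 weeks (2 mg kg⁻¹ day⁻¹), compared with vehicle-treated SAMP8 controls. Values are mean ± SEM.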"}, "Mus musculus [5]": {"tested_on": "Mus musculus", "assay": "Cognitive enhancing effect in SAMP8 mouse assessed as improvement of long term memory by measuring increased discrimination index at 2 mg/kg, po administered for 4 weeks by novel object recognition test", "assay_type": "functional, organism-based", "how_it_was_run": "(§3)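 SAMP8 mice were dosed orally once daily for 4 weeks at 2 mg kg⁻¹ day⁻¹; controls received vehicle. In the novel object recognition test, a familiarization phase preceded testing for short-term and long-term working memory. The discrimination index scores the ability to distinguish a known from a new object. Values are mean ± SEM.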"}, "Mus musculus [6]": {"tested_on": "Mus musculus", "assay": "Cognitive enhancement effect […] of SAMP8 mouse assessed as increase in novelty discrimination index at 2 mg/kg, po administered 4 weeks by Novel object recognition test", "assay_type": "functional, organism-based", "how_it_was_run": "as §3"}, "Mus musculus [7]": {"tested_on": "Mus musculus", "assay": "Antineuroinflammatory activity in SAMP8 mouse assessed as increase in synaptophysin expression in hippocampus tissue at 2 mg/kg, po measured after 4 weeks by Western blot analysis", "assay_type": "functional, organism-based", "how_it_was_run": "as §1"}, "Mus musculus [8]": {"tested_on": "Mus musculus", "assay": "Antineuroinflammatory activity in SAMP8 mouse assessed as decrease in IL-6 gene expression hippocampus tissue at 2 mg/kg, po measured after 4 weeks by RT-PCR analysis", "assay_type": "functional, organism-based", "how_it_was_run": "as §2"}, "Mus musculus [9]": {"tested_on": "Mus musculus", "assay": "Antialzheimer activity against SAMP8 mouse assessed as increase in hippocampal sAPPalpha levels at 2 mg/kg, po measured after 4 weeks by Western blot analysis", "assay_type": "functional, organism-based", "how_it_was_run": "as §1"}, "Mus musculus [10]": {"tested_on": "Mus musculus", "assay": "Antineuroinflammatory activity in SAMP8 mouse assessed as decrease in Gfap gene expression hippocampus tissue at 2 mg/kg, po measured after 4 weeks by RT-PCR analysis", "assay_type": "functional, organism-based", "how_it_was_run": "as §2"}, "Mus musculus [11]": {"tested_on": "Mus musculus", "assay": "Cognitive enhancing effect in SAMP8 mouse assessed as improvement of short term memory by measuring discrimination index at 2 mg/kg, po administered for 4 weeks by novel object recognition test", "assay_type": "functional, organism-based", "how_it_was_run": "as §3"}, "Mus musculus [12]": {"tested_on": "Mus musculus", "assay": "Antialzheimer activity against SAMP8 mouse assessed as reduction in tau phosphorylation ar Ser396 residue at 2 mg/kg, po measured after 4 weeks by Western blot analysis", "assay_type": "functional, organism-based", "how_it_was_run": "as §1"}, "[13]": {"molecular_target": "Cholinesterase (Homo sapiens) (UniProt P06276)", "sequence (P06276 whole entry)": "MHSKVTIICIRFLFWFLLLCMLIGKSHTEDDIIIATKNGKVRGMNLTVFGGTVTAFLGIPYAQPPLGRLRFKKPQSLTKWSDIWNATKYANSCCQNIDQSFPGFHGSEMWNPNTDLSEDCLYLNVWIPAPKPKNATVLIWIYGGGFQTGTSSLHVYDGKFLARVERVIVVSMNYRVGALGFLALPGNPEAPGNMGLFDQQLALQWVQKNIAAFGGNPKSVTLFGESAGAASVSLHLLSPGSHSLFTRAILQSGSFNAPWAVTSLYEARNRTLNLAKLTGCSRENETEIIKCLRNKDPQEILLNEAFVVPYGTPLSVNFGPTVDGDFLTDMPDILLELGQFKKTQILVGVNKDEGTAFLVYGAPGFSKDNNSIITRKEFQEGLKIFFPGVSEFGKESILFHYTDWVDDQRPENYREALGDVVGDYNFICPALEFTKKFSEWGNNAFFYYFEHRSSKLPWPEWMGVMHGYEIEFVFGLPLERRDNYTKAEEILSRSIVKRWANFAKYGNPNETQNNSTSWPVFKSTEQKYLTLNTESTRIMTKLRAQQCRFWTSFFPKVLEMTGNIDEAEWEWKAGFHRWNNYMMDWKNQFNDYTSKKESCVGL", "assay": "Inhibition of human recombinant BChE at 100 uM using butyrylthiocholine iodide as substrate preincubated for 20 mins followed by substrate addition and measured every 240 sec by Ellman's method relative to control"}},
  "note": "Active and inactive are the calls of the source. No cut-off for these calls is given here.",
  "data": [
    {"compound": "CC1=C[C@@H]2Cc3nc4cc(Cl)ccc4c(NCCCCC(=O)N4CCC(NC(=O)Nc5ccc(OC(F)(F)F)cc5)CC4)c3[C@H](C1)C2", "values": [
      {"measurement": "CC50 at 24 h", "setting": "[1]", "result": "> 100", "unit": "µM"}
    ]},
    {"compound": "O=C(Nc1ccc(OC(F)(F)F)cc1)NC1CCN(C(=O)CCCCNc2c3c(nc4cc(Cl)ccc24)CCCC3)CC1", "values": [
      {"measurement": "CC50 at 24 h", "setting": "[1]", "result": "> 100", "unit": "µM"},
      {"measurement": "Activity", "setting": "Mus musculus [2]", "result": "Active"},
      {"measurement": "Activity", "setting": "Mus musculus [3]", "result": "Active"},
      {"measurement": "Activity", "setting": "Mus musculus [4]", "result": "Active"},
      {"measurement": "Activity", "setting": "Mus musculus [5]", "result": "Active"},
      {"measurement": "Activity", "setting": "Mus musculus [6]", "result": "Active"},
      {"measurement": "Activity", "setting": "Mus musculus [7]", "result": "Active"},
      {"measurement": "Activity", "setting": "Mus musculus [8]", "result": "Active"},
      {"measurement": "Activity", "setting": "Mus musculus [9]", "result": "Active"},
      {"measurement": "Activity", "setting": "Mus musculus [10]", "result": "Active"},
      {"measurement": "Activity", "setting": "Mus musculus [11]", "result": "Active"},
      {"measurement": "Activity", "setting": "Mus musculus [12]", "result": "Active"}
    ]},
    {"compound": "O=C(Nc1ccc(OC(F)(F)F)cc1)NC1CCN(C(=O)CCCNc2c3c(nc4cc(Cl)ccc24)CCCC3)CC1", "values": [
      {"measurement": "CC50 at 24 h", "setting": "[1]", "result": "> 100", "unit": "µM"}
    ]},
    {"compound": "CC(=O)N1CCC(NC(=O)Nc2ccc(OC(F)(F)F)cc2)CC1", "values": [
      {"measurement": "inhibition", "setting": "[13]", "result": "< 10", "unit": "%"}
    ]},
    {"compound": "O=C(Nc1ccc(OC(F)(F)F)cc1)NC1CCN(C(=O)CCNc2c3c(nc4cc(Cl)ccc24)CCCC3)CC1", "values": [
      {"measurement": "CC50 at 24 h", "setting": "[1]", "result": 92.8, "unit": "µM"}
    ]}
  ]
}
